This is a sample that favours compounds with a hit; in the whole collection about 3.1% have one here.
KCNK3 inh – human KCNK3 channel inhibition, primary screen | O14649 | CHO-KCNK3 thallium flux, FluxOR fluorescence; active compounds read low | B-score at 10 µM | 0.84% of 340,000 active | AID 602410;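 active means B-score under library mean minus 4 SD, starting fluorescence ratio at most library mean plus 5 SD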;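 further: more negative B-score means stronger inhibition of thallium flux through KCNK3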
KCNQ1 inh – inhibitors of human KCNQ1 potassium channel; CHO-K1 KCNQ1, FluxOR thallium flux fluorescence; active compounds read high; P51787; 1.3% of 310,000 active; B-score at 10 µM; AID 2642;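 active means compounds whose thallium flux B-score, printed positive for inhibition, exceeds three library SD while starting fluorescence stays within three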;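 further: channel opened by potassium depolarization with thallium stimulus after 20 min compound exposure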
KCNK9 inh – human KCNK9 channel inhibition. AID 488922. B-score at 10 µM. HEK293 KCNK9, FluxOR thallium flux fluorescence; active compounds read low. 1.2% of 310,000 active;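 active means ratio B-score over 3 SD below the library mean, with starting fluorescence within 5 SD of its mean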;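 further: negative B-score means less thallium flux so channel inhibition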
hERG protect – compounds protecting human hERG from proarrhythmic drug block | activation (rescue from dofetilide block), less the hit threshold, % at 10 µM | CHO-hERG, FluxOR thallium flux, dofetilide IC70 present | Q12809 | AID 1511 | 0.51% of 310,000 active;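 active means activation above the mean of controls blocked by dofetilide plus 5 SD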;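 further: thallium influx through hERG after potassium depolarization seen as dye fluorescence rise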
KCNQ1 act – potentiates or activates the human KCNQ1 potassium channel; P51787; CHO-K1 KCNQ1, thallium flux FluxOR fluorescence; active compounds read high; B-score at 10 µM; 0.35% of 310,000 active;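 active means fluorescence ratio B-score, a plate-corrected score, at least three library SD, with initial intensity B-score within 5 SD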
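Material: CHO-K1 cells stably expressing KCNQ1. Medium: assay buffer for compound exposure, DMSO matched across wells. Reagent: K+/Tl+ depolarizing stimulus. Compound dosing: single-concentration screen. Times: 37 °C overnight plating, 90-min dark dye load, 20-min compound pretreatment. Technique: FluxOR Tl+ flux fluorescence.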
Each line names hits and unclear results; the compound was inactive in the other large screens.

N#CC1=C(N)SC(N)=C(C#N)C1c1cccc(Oc2ccccc2)c1	KCNQ1 inh 8
CCC(c1nnnn1CCc1ccccc1)N(Cc1ccco1)Cc1cc2c(C)ccc(C)c2[nH]c1=O (centres undefined)	KCNK9 inh -7.3
Clc1ccc(-c2nnc(-c3ccco3)o2)cc1	none
O=C(NNC(=S)Nc1cccc(Cl)c1)c1ccccc1OC(F)F	KCNQ1 inh 9
Cc1ccc(S(=O)(=O)N2CCCCC2)cc1NC(=O)c1cc2ccccc2o1	KCNK3 inh -9.02 (no result: KCNQ1 inh, KCNK9 inh, hERG protect, KCNQ1 act)
Cc1cc(/C=N/n2c(COc3ccccc3C)nc3ccccc3c2=O)c(O)c([N+](=O)[O-])c1	KCNQ1 inh 14
Fc1ccc(Nc2nnc(C(F)(F)F)s2)cc1	none
CSc1cccc(NC(=O)CN2C(=O)c3ccccc3S2(=O)=O)c1	hERG protect 6.5, KCNQ1 act 21
Cc1ccc(/C=C/C(=O)c2ccccc(=O)c2O)cc1C	hERG protect 9.1, KCNQ1 act 34
Cc1ccc(NS(=O)(=O)c2ccc(C(=O)N3CCCC(C(F)(F)F)C3)cc2)cc1 (centres undefined)	none
CCOC(=O)N1CCN(C(=O)c2cc(COc3cccc(C(F)(F)F)c3)on2)CC1	none
CC(C)CC(C(=O)NC1CCCC1)N(Cc1ccc2c(c1)OCO2)C(=O)c1snc(C(N)=O)c1N (centres undefined)	KCNQ1 inh 6
CCCN(C1CCS(=O)(=O)C1)S(=O)(=O)c1cc(OC)ccc1OC (centres undefined)	none (no result: KCNQ1 inh, KCNK9 inh, hERG protect, KCNQ1 act)
CCOc1cc(/C=C(\C#N)C(=O)Nc2cccc(C(=O)O)c2)ccc1OCc1ccccc1Cl	KCNQ1 inh 6
CCCOc1ccc(-c2c(C(=O)N/N=C/c3ccccc3OCC)nnn2-c2nonc2N)cc1	hERG protect 37.4
CCN(CC)C(=S)NC(=O)c1ccc(OC)c(Br)c1	KCNQ1 act 8
CN(C(=S)NC(=O)c1ccccc1)C1CCCCC1	hERG protect 15, KCNQ1 act 11
N[C@@H](Cc1ccccc1)C(=O)N1CCC(C(=O)N[C@@H](CCC(=O)O)C(=O)O)CC1	none
O=C(Nc1nc(-c2cccnc2)cs1)c1ccccc1Cl	hERG protect 41
Oc1ccc(/C=N/N(c2ccccc2)c2ccccc2)cc1O	KCNQ1 inh 6
COc1cccc2c1C(=O)c1c(O)c3c(c(O)c1C2=O)C[C@@](O)(C(C)=O)C[C@@H]3O[C@H]1C[C@H](N)[C@H](O)[C@H](C)O1	none (no result: KCNQ1 inh, KCNK9 inh, hERG protect, KCNQ1 act)
N#Cc1ccccc1OCC(=O)OCC(=O)c1ccc2c(c1)NC(=O)CO2	hERG protect 5.4
c1ccc(C(CN2CCCCC2)Oc2ccccn2)cc1 (centres undefined)	none (no result: KCNQ1 inh, KCNK9 inh, hERG protect, KCNQ1 act)
CCC(=O)N1CCc2cc(S(=O)(=O)N3CCN(c4cc(Cl)ccc4C)CC3)ccc21	none
O=S(=O)(c1ccc(Cl)cc1)N1CCN(CCc2ccccc2)CC1	none
CCOC(=O)c1c(NC(=O)C2c3ccccc3Oc3ccccc32)sc(C(C)=O)c1C	KCNK9 inh -7.35
Cc1cccc(NC(=O)C(C)OC(=O)c2ccccc2NS(=O)(=O)c2cc(C)c(C)c([N+](=O)[O-])c2)c1 (centres undefined)	KCNQ1 inh 9
CCOC(=O)C1=NN(C(=O)c2ccc(OC)cc2)C(O)(c2ccc(Cl)cc2)C1 (centres undefined)	hERG protect 39.9, KCNQ1 act 56
O=C(CN1C(=O)c2cccnc2Oc2ccc(Cl)cc21)Nc1ccccc1F	KCNK9 inh -6.75
CC1CCN(C(=O)COc2ccc(S(=O)(=O)N3CCOCC3)cc2)CC1	none
O=c1c2ccccc2nc(-c2cccc(Cl)c2)n1O	hERG protect 23, KCNQ1 act 13
O=S(=O)(C/C(=C/CO)S(=O)(=O)c1ccccc1)c1ccccc1	KCNQ1 inh 6
CCN(CC)c1nc(OCCNC(=O)Nc2ccccc2)nc(N(CC)CC)n1	KCNQ1 inh 10, KCNK9 inh -7.94
CC(=O)Nc1ccc(S(=O)(=O)N2CCC(c3nc4c(nnn4Cc4ccccc4Cl)c(=O)[nH]3)CC2)cc1	none
O=c1c2cc(Br)ccc2nc(-c2ccccc2)n1O	hERG protect 17, KCNQ1 act 11
O=C(COc1ccc2c(c1)OCO2)NCc1cccs1	none (no result: KCNQ1 inh, KCNK9 inh, hERG protect, KCNQ1 act)
COc1ccc2ccccc2c1/C=N\n1c(C)cc(C)c(C(N)=O)c1=O	none
O=C(c1ccccc1)c1c2c(cc3sc4ccccc4[n+]13)-c1cccc3cccc-2c13	none (no result: KCNQ1 inh, KCNK9 inh, hERG protect, KCNQ1 act)
Cc1cccc(NC(=S)NC(=O)c2cc(-c3ccccc3)nc3ccccc23)c1	hERG protect 6.1, KCNQ1 act 18
CC(C)N1CCc2c(sc(NC(=O)c3cc4cc([N+](=O)[O-])ccc4s3)c2C(N)=O)C1	KCNQ1 inh 6
Cc1n[nH]c(C)c1S(=O)(=O)N1CCN(S(=O)(=O)c2cccc(F)c2)CC1	none (no result: KCNQ1 inh, KCNK9 inh, hERG protect, KCNQ1 act)
Cc1ccc(NC(=O)C2CCCN(C(=O)c3ccc(Cl)cc3)C2)c(C)c1 (centres undefined)	none
O=C(Cc1cccc2ccccc12)N/N=C/c1ccc(Sc2cccc3cccnc23)o1	KCNK9 inh -9.79 (no result: KCNK3 inh)
COc1ccccc1C1CCN(Cc2ccc(Cl)cc2Cl)CC1	none
Cc1cnc(=O)[nH]c1SCc1ccc([N+](=O)[O-])cc1	KCNK9 inh -7.3
CCn1nc(C(=O)NCc2ccco2)c(Cl)c1Cl	none
O=C(Nc1cccc(NC(=O)c2ccc(F)cc2)c1)c1ccc(F)cc1	none
CCn1c(=NC(=O)CN2C(=O)CCC2=O)sc2c(OC)ccc(OC)c21	none
Cc1ccc(NC(=S)Nc2ccc(OC(F)F)c(Cl)c2)cc1Cl	none
C[C@@H](CC#N)CN1CC[C@H](C(C)(C)C)CCC1=O	hERG protect 5.0
CCc1cc(CNC(=O)C2CCC(=O)N(Cc3cccc(F)c3)C2)on1 (centres undefined)	none
COc1cccc(NC(=O)CN(C)C(C)C(=O)N2CCCCC2)c1 (centres undefined)	none (no result: KCNQ1 inh, KCNK9 inh, hERG protect, KCNQ1 act)
CCOc1cc(C(=O)N(C)CC(=O)Nc2cccc3ccccc23)ccc1OC	none (no result: KCNQ1 inh, KCNK9 inh, hERG protect, KCNQ1 act)
COc1cccc(OCCCOc2ccc([N+](=O)[O-])cc2Cl)c1	none
COc1ccc(C(=O)O)cc1NC(=S)NC(=O)/C=C/c1ccc(C(C)C)cc1	none
COc1cc(Nc2ccc(S(N)(=O)=O)cc2)c([N+](=O)[O-])nc1[N+](=O)[O-]	none
CC(C)C(NC(=O)C(c1ccccc1)c1ccccc1)c1nc2ccccc2[nH]1 (centres undefined)	none
CC(Sc1ncn[nH]1)C(=O)Nc1ccc(Cl)cn1 (centres undefined)	none
COC(=O)C1=C(C)NC(C)=C(C(=O)OC)C1c1ccc(-c2cccc(Cl)c2Cl)o1	none
Cc1ccc(S(=O)(=O)NCCC(=O)NCC(c2ccco2)N2CCCCC2)cc1C (centres undefined)	none
CCOc1ccccc1N(CC(=O)N1CCCCCC1)S(C)(=O)=O	none
O=S(=O)(Nc1ccc(-n2cccc2)cc1)c1ccc(F)cc1	none
CN(C)CCCNc1oc(-c2ccccc2Cl)nc1S(=O)(=O)c1ccccc1	none (no result: KCNQ1 inh, KCNK9 inh, hERG protect, KCNQ1 act)
COc1ccc(OC)c(Nc2nc(-c3sc(N)nc3C)cs2)c1	KCNK9 inh -6.7
Oc1c(N=NC(=S)Nc2ccccc2F)c2ccccc2n1Cc1ccc(F)cc1	hERG protect 55, KCNQ1 act 15

Screening data as filed in PubChem BioAssay.
